Assay results from ChEMBL document CHEMBL3414513, “Synthesis and biological evaluation of betulonic acid derivatives as antitumor agents” (Eur J Med Chem, 2015).
pIC50: −log10 of the molar value.

Legend:
Format in all cases: functional, cell-based
MGC-803 = assay: Cytotoxicity against human MGC803 cells after 72 hrs by MTT assay; details: for pIC50: MGC-803, 72 h
Method in brief: (§1)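 Cancer lines grown in RPMI 1640 with 10% heat-inactivated FBS, 37 °C, 5% CO2. Cells trypsinized at 80-90% confluence, seeded at 2×10^3/well overnight, then given compounds (DMSO stocks diluted in medium) at various concentrations for 72 h at 37 °C. Controls: 0.1% DMSO negative, adriamycin positive. MTT (5 mg/ml) added for 4 h, formazan dissolved in SDS 12 h, A595 read. IC50 from dose-response curves.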

PC-3 = assay: (§2) Cytotoxicity against human PC3 cells after 72 hrs by MTT assay
Method in brief: as §1, with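 “Cells” for “Cancer lines grown in RPMI 1640 with 10% heat-inactivated FBS, 37 °C, 5% CO2. Cells”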

[1] = as §2; details: PC-3, 72 h
Method in brief: as §1, with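 “Cells” for “Cancer lines grown in RPMI 1640 with 10% heat-inactivated FBS, 37 °C, 5% CO2. Cells”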

A-375 = assay: Cytotoxicity against human A375 cells after 72 hrs by MTT assay; details: for pIC50: A-375, 72 h; method in brief: as §1
MCF7 = assay: Cytotoxicity against human MCF7 cells after 72 hrs by MTT assay; details: for pIC50: MCF7, 72 h; method in brief: as §1
Bcap37 = assay: Cytotoxicity against human Bcap37 cells after 72 hrs by MTT assay; details: for pIC50: Bcap37, 72 h; method in brief: as §1

SMILES | Activity (MGC-803) | pIC50 (MGC-803) | Activity (PC-3) | pIC50 [1] | Activity (A-375) | pIC50 (A-375) | Activity (MCF7) | pIC50 (MCF7) | Activity (Bcap37) | pIC50 (Bcap37)
C=C(C)[C@@H]1CC[C@]2(C(=O)OCCCBr)CC[C@]3(C)[C@H](CC[C@@H]4[C@@]5(C)CCC(=O)C(C)(C)[C@@H]5CC[C@]43C)[C@@H]12 | Dose-dependent effect | < 4.70 | Dose-dependent effect | < 4.70 | Dose-dependent effect | < 4.70 | Dose-dependent effect | < 4.70 | Dose-dependent effect | < 4.70
C=C(C)[C@@H]1CC[C@]2(C(=O)OCCCCN3CCOCC3)CC[C@]3(C)[C@H](CC[C@@H]4[C@@]5(C)CCC(=O)C(C)(C)[C@@H]5CC[C@]43C)[C@@H]12 | Dose-dependent effect | 5.25 | Dose-dependent effect | 5.14 | Dose-dependent effect | 5.17 | Dose-dependent effect | 5.07 | Dose-dependent effect | 5.28
C=C(C)[C@@H]1CC[C@]2(C(=O)OCCN3CCN(C(=O)c4c(F)cccc4Cl)CC3)CC[C@]3(C)[C@H](CC[C@@H]4[C@@]5(C)CCC(=O)C(C)(C)[C@@H]5CC[C@]43C)[C@@H]12 | Dose-dependent effect | 5.28 | Dose-dependent effect | 5.03 | Dose-dependent effect | 5.08 | Dose-dependent effect | 5.09 | Dose-dependent effect | 5.12
C=C(C)[C@@H]1CC[C@]2(C(=O)OCCCN3CCOCC3)CC[C@]3(C)[C@H](CC[C@@H]4[C@@]5(C)CCC(=O)C(C)(C)[C@@H]5CC[C@]43C)[C@@H]12 | Dose-dependent effect | 5.25 | Dose-dependent effect | 5.18 | Dose-dependent effect | 5.07 | Dose-dependent effect | 5.03 | Dose-dependent effect | 5.14
C=C(C)[C@@H]1CC[C@]2(C(=O)OCCN(CC)CC)CC[C@]3(C)[C@H](CC[C@@H]4[C@@]5(C)CCC(=O)C(C)(C)[C@@H]5CC[C@]43C)[C@@H]12 | Dose-dependent effect | 4.93 | Dose-dependent effect | 5.00 | Dose-dependent effect | 4.84 | Dose-dependent effect | 4.89 | Dose-dependent effect | 4.81
C=C(C)[C@@H]1CC[C@]2(C(=O)OCCN3CCCC3)CC[C@]3(C)[C@H](CC[C@@H]4[C@@]5(C)CCC(=O)C(C)(C)[C@@H]5CC[C@]43C)[C@@H]12 | Dose-dependent effect | 4.97 | Dose-dependent effect | 4.91 | Dose-dependent effect | 5.01 | Dose-dependent effect | 5.03 | Dose-dependent effect | 4.99
C=C(C)[C@@H]1CC[C@]2(C(=O)OCCN3CCCCC3)CC[C@]3(C)[C@H](CC[C@@H]4[C@@]5(C)CCC(=O)C(C)(C)[C@@H]5CC[C@]43C)[C@@H]12 | Dose-dependent effect | 4.90 | Dose-dependent effect | 4.73 | Dose-dependent effect | 4.77 | Dose-dependent effect | 4.80 | Dose-dependent effect | 4.77
C=C(C)[C@@H]1CC[C@]2(C(=O)OCCN3CCOCC3)CC[C@]3(C)[C@H](CC[C@@H]4[C@@]5(C)CCC(=O)C(C)(C)[C@@H]5CC[C@]43C)[C@@H]12 | Dose-dependent effect | 5.03 | Dose-dependent effect | 4.95 | Dose-dependent effect | 4.98 | Dose-dependent effect | 5.00 | Dose-dependent effect | 5.06
COc1cccc2c1C(=O)c1c(O)c3c(c(O)c1C2=O)C[C@@](O)(C(=O)CO)C[C@@H]3O[C@H]1C[C@H](N)[C@H](O)[C@H](C)O1 [DOXORUBICIN] | Dose-dependent effect |  | Dose-dependent effect |  | Dose-dependent effect | 6.00 |  | 5.87 | Dose-dependent effect | 5.92
C=C(C)[C@@H]1CC[C@]2(C(=O)OCCCN3CCCCC3)CC[C@]3(C)[C@H](CC[C@@H]4[C@@]5(C)CCC(=O)C(C)(C)[C@@H]5CC[C@]43C)[C@@H]12 | Dose-dependent effect | 5.20 | Dose-dependent effect | 5.24 | Dose-dependent effect | 5.02 | Dose-dependent effect | 5.18 | Dose-dependent effect | 5.02
C=C(C)[C@@H]1CC[C@]2(C(=O)OCCN3CCN(C(=O)CCCCCCCC)CC3)CC[C@]3(C)[C@H](CC[C@@H]4[C@@]5(C)CCC(=O)C(C)(C)[C@@H]5CC[C@]43C)[C@@H]12 | Dose-dependent effect | < 4.70 | Dose-dependent effect | < 4.70 | Dose-dependent effect | < 4.70 | Dose-dependent effect | 4.75 | Dose-dependent effect | < 4.70
C=C(C)[C@@H]1CC[C@]2(C(=O)OCCN3CCN(C(=O)c4c(Cl)cccc4Cl)CC3)CC[C@]3(C)[C@H](CC[C@@H]4[C@@]5(C)CCC(=O)C(C)(C)[C@@H]5CC[C@]43C)[C@@H]12 | Dose-dependent effect | 4.78 | Dose-dependent effect | 4.85 | Dose-dependent effect | 4.76 | Dose-dependent effect | 4.97 | Dose-dependent effect | < 4.70
C=C(C)[C@@H]1CC[C@]2(C(=O)O)CC[C@]3(C)[C@H](CC[C@@H]4[C@@]5(C)CCC(=O)C(C)(C)[C@@H]5CC[C@]43C)[C@@H]12 [BETUNOLIC ACID] |  | 4.75 | Dose-dependent effect | 4.86 | Dose-dependent effect | 4.54 | Dose-dependent effect | 4.74 | Dose-dependent effect | 4.59
C=C(C)[C@@H]1CC[C@]2(C(=O)OCCN3CCN(C(=O)/C=C/c4ccccc4)CC3)CC[C@]3(C)[C@H](CC[C@@H]4[C@@]5(C)CCC(=O)C(C)(C)[C@@H]5CC[C@]43C)[C@@H]12 | Dose-dependent effect | 4.87 | Dose-dependent effect | 4.96 | Dose-dependent effect | 5.03 | Dose-dependent effect | 5.14 | Dose-dependent effect | 5.03
